According to EPA's CvTdb concentration-time database:

Legend:
Rat [1] = assay: concentration in plasma after dosing; conditions: dosed: Wyeth-14643, 1.0 mg/kg, oral, Male, Sprague-Dawley
Rat [2] = assay: concentration in plasma after dosing; conditions: 2 h; dosed: Wyeth-14643; 2.0 mg/kg; iv; Male; Sprague-Dawley
Rat [3] = assay: concentration in plasma after dosing; conditions: 5 min; dosed: Wyeth-14643; 2.0 mg/kg; iv; Male; Sprague-Dawley
Rat [4] = assay: concentration in plasma after dosing; conditions: 1 h; dosed: Wyeth-14643; 5.0 mg/kg; oral; Male; Sprague-Dawley
Rat [5] = assay: concentration in plasma after dosing; conditions: dosed: Bis 2-Chloroethoxy Methane, 40 mg/kg, iv, Male, Harlan Sprague Dawley
Rat [6] = assay: concentration in thymus after dosing; conditions: 3 h; dosed: Bis 2-Chloroethoxy Methane; 20 mg/kg; iv; Female; F344
Rat [7] = assay: concentration in liver after dosing; conditions: 4 h; dosed: Bis 2-Chloroethoxy Methane; 20 mg/kg; iv; Male; F344
Rat [8] = assay: concentration in thymus after dosing; conditions: 5 h; dosed: Bis 2-Chloroethoxy Methane; 20 mg/kg; iv; Male; F344
Rat [9] = assay: concentration in heart after dosing; conditions: 10 min; dosed: Bis 2-Chloroethoxy Methane; 20 mg/kg; iv; Male; F344
Rat [10] = assay: concentration in thymus after dosing; conditions: 2 h; dosed: Bis 2-Chloroethoxy Methane; 20 mg/kg; iv; Female; F344
Rat [11] = assay: concentration in brain after dosing; conditions: 1 h; dosed: Fluorotelomer alcohol 8+2; 80 mg/kg; oral; Female; Harlan Sprague Dawley
Rat [12] = assay: concentration in plasma after dosing; conditions: 0.25 h; dosed: Di-n-butyl phthalate; 100 mg/kg; oral; Male; Sprague-Dawley
Rat [13] = assay: concentration in brain after dosing; conditions: 864 h; dosed: Perfluorodecanoic acid; 10 mg/kg; oral; Female; Harlan Sprague Dawley
Rat [14] = assay: concentration in liver after dosing; conditions: 864 h; dosed: Perfluorodecanoic acid; 10 mg/kg; oral; Male; Harlan Sprague Dawley
Rat [15] = assay: concentration in plasma after dosing; conditions: dosed: Perfluorodecanoic acid, 2 mg/kg, oral, Male, Harlan Sprague Dawley
Rat [16] = assay: concentration in plasma after dosing; conditions: 22 h; dosed: Primidone; 80 mg/kg; oral; Female; F344
Rat [17] = assay: concentration in plasma after dosing; conditions: 3 h; dosed: Primidone; 130 mg/kg; oral; Female; F344
Rat [18] = assay: concentration in plasma after dosing; conditions: 2 h; dosed: Thiodiglycolic Acid; 20 mg/kg; iv; Female; Harlan Sprague Dawley
Rat [19] = assay: concentration in thymus after dosing; conditions: 1 h; dosed: Thiodiglycolic Acid; 20 mg/kg; iv; Male; Harlan Sprague Dawley
Rat [20] = assay: concentration in heart after dosing; conditions: 2 h; dosed: Thiodiglycolic Acid; 20 mg/kg; iv; Male; Harlan Sprague Dawley
Rat [21] = assay: concentration in thymus after dosing; conditions: 4 h; dosed: Thiodiglycolic Acid; 20 mg/kg; iv; Female; Harlan Sprague Dawley
Rat [22] = assay: concentration in heart after dosing; conditions: 1 h; dosed: Thiodiglycolic Acid; 20 mg/kg; iv; Female; Harlan Sprague Dawley
Rat [23] = assay: concentration in heart after dosing; conditions: 20 min; dosed: Thiodiglycolic Acid; 20 mg/kg; iv; Female; Harlan Sprague Dawley
Rat [24] = assay: concentration in heart after dosing; conditions: 10 min; dosed: Thiodiglycolic Acid; 20 mg/kg; iv; Female; Harlan Sprague Dawley
Rat [25] = assay: concentration in plasma after dosing; conditions: 5 min; dosed: dichloroacetic acid; 10 mg/kg; iv; Male; F344
Rat [26] = assay: concentration in plasma after dosing; conditions: dosed: dichloroacetic acid, 10 mg/kg, oral, Male, Harlan Sprague Dawley
Rat [27] = assay: concentration in plasma after dosing; conditions: dosed: dichloroacetic acid, 100 mg/kg, oral, Male, F344
Rat [28] = assay: concentration in plasma after dosing; conditions: dosed: dichloroacetic acid, 40 mg/kg, oral, Female, Harlan Sprague Dawley
Rat [29] = assay: concentration in plasma after dosing; conditions: dosed: dichloroacetic acid, 100 mg/kg, oral, Male, F344; remark: listed apart in the source
Rat [30] = assay: concentration in plasma after dosing; conditions: dosed: dichloroacetic acid, 10 mg/kg, oral, Male, Harlan Sprague Dawley; remark: listed apart in the source
human = assay: concentration in urine after dosing; conditions: dosed: trichloroethylene, inhalation, duration: 2 hr - 20 min
Procedure, shortened: (§1)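 A PubMed search, classifier screening and manual review identified published in vivo toxicokinetic studies, which together with two structured collections supplied concentration-versus-time and amount-versus-time points. Points were mostly digitised from plot screenshots with WebPlotDigitizer, otherwise copied from tables. Dose, route, subject details and medium were hand-curated from each paper, and sampling and analytical methods are those of the sources, often unreported.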

dog = assay: concentration in urine after dosing; conditions: dosed: trichloroethylene, 100 ppm, inhalation, duration: 6 hr, male, beagle
Procedure, shortened: as §1

Cc1cccc(Nc2cc(Cl)nc(SCC(=O)O)n2)c1C
Rat [1]
Conditions	concentration in plasma [ng/mL]
0.5 h	1180
6 h	202

Conditions	concentration in plasma [ng/mL]
Rat [2]	870
Rat [3]	7290
Rat [4]	4730

ClCCOCOCCCl [Bis 2-Chloroethoxy Methane]
Rat [5]
Conditions	concentration in plasma [ng/mL]
5.333 h	72.8
10 min	22300

Conditions	concentration in heart [ng/g]	concentration in liver [ng/g]	concentration in thymus [ng/g]
Rat [6]	–	–	448
Rat [7]	–	86.1	–
Rat [8]	–	–	49
Rat [9]	12300	–	–
Rat [10]	–	–	264

OCCC(F)(F)C(F)(F)C(F)(F)C(F)(F)C(F)(F)C(F)(F)C(F)(F)C(F)(F)F [Fluorotelomer alcohol 8+2]
Conditions	concentration in brain [ng/g]
Rat [11]	3370

CCCCOC(=O)c1ccccc1C(=O)O [Mono-n-butyl phthalate]
Conditions	concentration in plasma [ng/mL]
Rat [12]	13200

O=C(O)C(F)(F)C(F)(F)C(F)(F)C(F)(F)C(F)(F)C(F)(F)C(F)(F)C(F)(F)C(F)(F)F [Perfluorodecanoic acid]
Conditions	concentration in brain [ng/g]	concentration in liver [ng/g]
Rat [13]	1220	–
Rat [14]	–	47900

Rat [15]
Conditions	concentration in plasma [ng/mL]
12 h	7480
1200 h	1470

CCC1(c2ccccc2)C(=O)NC(=O)NC1=O [Phenobarbital]
Conditions	concentration in plasma [ng/mL]
Rat [16]	1710
Rat [17]	5510

O=C(O)CSCC(=O)O [Thiodiglycolic Acid]
Conditions	concentration in heart [ng/g]	concentration in plasma [ng/mL]	concentration in thymus [ng/g]
Rat [18]	–	1560	–
Rat [19]	–	–	2310
Rat [20]	1310	–	–
Rat [21]	–	–	657
Rat [22]	2560	–	–
Rat [23]	6060	–	–
Rat [24]	8770	–	–

O=C(O)C(Cl)Cl [dichloroacetic acid]
Conditions	concentration in plasma [ng/mL]
Rat [25]	12400

Conditions	concentration in plasma [ng/mL]
Rat [26], 0.5 h	637
Rat [26], 2 min	398
Rat [27], 1.25 h	54200
Rat [27], 2 min	2970
Rat [28], 1.5 h	3320
Rat [28], 10 min	3380
Rat [29], 8 h	29200
Rat [29], 20 min	20400
Rat [30], 5 min	621
Rat [30], 40 min	137

O=C(O)C(Cl)(Cl)Cl [trichloroacetic acid]
concentration in urine [mg/kg], human
Conditions	2.667 h	6.667 h	10.67 h	19.67 h
1348 mg	6.6	14.2	15.6	21.1
1681 mg	4.3	10.6	22.2	24.9
3907 mg	3	14.2	22.9	26.7

dog
Conditions	concentration in urine [ng/mL]
24 h	32600
48 h	92800
72 h	204000
96 h	386000
120 h	228000
